The source made the active and inactive calls. The rule behind the calls is not given here.
Columns and labels:
[1] = Drug uptake in Sprague-Dawley rat liver at 0.1 mg/kg, po qd administered via gavage measured 7 hrs post last dose on day 14 by LC-MS/MS analysis; format: ADME, organism-based; conditions: read-out: Drug uptake
Procedure, shortened: (§1)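 Drug concentration in liver was quantified from tissue homogenates, so these are total levels. Unbound liver concentration was not determined.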

Rattus norvegicus [2] = experiment: Dose normalized AUC (0 to 24 hrs) in Sprague-Dawley rat at 0.1 mg/kg, po qd administered via gavage measured on day 1 by LC-MS/MS analysis; format: ADME, organism-based; conditions: in vivo
[3] = Drug uptake in Sprague-Dawley rat liver at 0.03 mg/kg, po qd administered via gavage measured 1 hr post last dose on day 14 by LC-MS/MS analysis; format: ADME, organism-based; conditions: read-out: Drug uptake; procedure, shortened: as §1
[4] = Cmax in mouse at 10 mg/kg, po administered via gavage by LC-MS/MS analysis; format: ADME, organism-based; parameters: dose 10 mg/kg, route oral; conditions: in vivo
Procedure, shortened: (§2)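 Single oral dose given as a suspension in 0.5% methylcellulose, 0.5% Tween80 and 99% water. Doses were 10 mg/kg in mouse, 1 mg/kg in rat and 2 mg/kg in dog.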

Rattus norvegicus [5] = experiment: In vivo agonist activity at FXR in po dosed Sprague-Dawley rat assessed as induction of BSEP mRNA level in liver administered as single dose measured 7 hrs post dose by qPCR analysis
[6] = Drug uptake in Sprague-Dawley rat plasma at 1 mg/kg, po qd administered via gavage measured 1 hr post last dose on day 14 by LC-MS/MS analysis; format: ADME, organism-based
Mus musculus = experiment: Drug metabolism in mouse assessed as glycine conjugated metabolite formation at 5 mg/kg, iv or 10 mg/kg, po administered via gavage by LC-MS/MS analysis; format: ADME, organism-based; conditions: in vivo
[7] = Drug uptake in Sprague-Dawley rat plasma at 0.3 mg/kg, po qd administered via gavage measured 7 hrs post last dose on day 14 by LC-MS/MS analysis; format: ADME, organism-based
Rattus norvegicus [8] = experiment: In vivo agonist activity at FXR in Sprague-Dawley rat assessed as induction of BSEP mRNA level in liver at >0.1 mg/kg, po qd for 14 days measured 7 hrs post last dose on day 14 by qPCR analysis; format: functional, organism-based
[9] = target: T1, Bile acid receptor (Rattus norvegicus) (UniProt Q62735); experiment: Agonist activity at FXR in rat primary hepatocytes assessed as induction of BSEP mRNA level after 24 hrs by qPCR analysis; format: cell-based
T1 sequence (whole entry): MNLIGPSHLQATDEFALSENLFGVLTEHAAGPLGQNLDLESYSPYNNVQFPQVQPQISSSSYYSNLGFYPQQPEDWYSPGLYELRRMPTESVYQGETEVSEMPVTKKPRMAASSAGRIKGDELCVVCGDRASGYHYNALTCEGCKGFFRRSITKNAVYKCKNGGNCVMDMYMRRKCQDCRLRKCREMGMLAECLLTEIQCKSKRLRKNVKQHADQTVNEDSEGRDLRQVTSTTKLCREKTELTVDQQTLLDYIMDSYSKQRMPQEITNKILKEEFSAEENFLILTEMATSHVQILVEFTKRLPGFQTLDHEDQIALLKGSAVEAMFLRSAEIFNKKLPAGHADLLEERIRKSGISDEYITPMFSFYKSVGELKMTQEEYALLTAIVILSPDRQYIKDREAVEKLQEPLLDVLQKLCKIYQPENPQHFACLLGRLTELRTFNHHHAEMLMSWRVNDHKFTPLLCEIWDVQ

[10] = Protein binding in rat plasma at 0.01 to 0.05 mg/kg, po qd administered via gavage by LC-MS/MS analysis; format: ADME, organism-based; conditions: read-out: PPB
[11] = Drug uptake in Sprague-Dawley rat liver at 0.3 mg/kg, po qd administered via gavage measured 1 hr post last dose on day 14 by LC-MS/MS analysis; format: ADME, organism-based; conditions: read-out: Drug uptake; procedure, shortened: as §1
[12] = Volume of distribution at steady state in rat at 3 mg/kg, iv by LC-MS/MS analysis; format: ADME, organism-based; conditions: in vivo, read-out: Vdss
Procedure, shortened: (§3)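 Rats were dosed IV as a solution in 75% PEG300:25% D5W, or orally as a suspension in 0.5% methylcellulose, 0.5% Tween80 and 99% water.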

[13] = AUC in rat at 1 mg/kg, po administered via gavage by LC-MS/MS analysis; format: ADME, organism-based; conditions: in vivo; procedure, shortened: as §2
[14] = Drug uptake in Sprague-Dawley rat liver at 0.1 mg/kg, po qd administered via gavage measured 1 hr post last dose on day 14 by LC-MS/MS analysis; format: ADME, organism-based; conditions: read-out: Drug uptake; procedure, shortened: as §1
[15] = Drug uptake in Sprague-Dawley rat plasma at 0.03 mg/kg, po qd administered via gavage measured 7 hrs post last dose on day 14 by LC-MS/MS analysis; format: ADME, organism-based
Canis familiaris = experiment: Drug metabolism in dog assessed as glycine conjugated metabolite formation at 0.5 mg/kg, iv or 2 mg/kg, po administered via gavage by LC-MS/MS analysis; format: ADME, organism-based, Canis lupus familiaris; conditions: in vivo
Procedure, shortened: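 Plasma samples were taken from the dog PK studies. The IV solution was 20% PEG300, 5% solutol and 75% carbonate buffer pH = 8. The PO suspension was 0.5% methylcellulose, 0.5% Tween80 and 99% water. Samples were screened for taurine- and glycine-conjugated metabolites and for the acylglucuronide.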

[16] = Cmax in Sprague-Dawley rat at 0.3 mg/kg, po qd administered via gavage measured on day 1 by LC-MS/MS analysis; format: ADME, organism-based; parameters: dose 0.3 mg/kg, route oral; conditions: in vivo
Rattus norvegicus [17] = experiment: Dose normalized AUC (0 to 24 hrs) in Sprague-Dawley rat at 0.03 mg/kg, po qd administered via gavage measured on day 11 by LC-MS/MS analysis; format: ADME, organism-based; conditions: in vivo
Rattus norvegicus [18] = experiment: Dose normalized AUC (0 to 24 hrs) in Sprague-Dawley rat at 3 mg/kg, po qd administered via gavage measured on day 1 by LC-MS/MS analysis; format: ADME, organism-based; conditions: in vivo
[19] = Drug uptake in Sprague-Dawley rat plasma at 3 mg/kg, po qd administered via gavage measured 7 hrs post last dose on day 14 by LC-MS/MS analysis; format: ADME, organism-based
Rattus norvegicus [20] = experiment: In vivo agonist activity at FXR in po dosed Sprague-Dawley rat assessed as induction of SHP mRNA level in liver administered as single dose after 7 hrs post dose by qPCR analysis; format: functional, organism-based
[21] = Clearance in mouse at 5 mg/kg, iv by LC-MS/MS analysis; format: ADME, organism-based; conditions: in vivo
Procedure, shortened: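 Single IV dose given as a solution. Mouse received 5 mg/kg in 75% PEG300:25% D5W. Dog received 0.5 mg/kg in 20% PEG300, 5% solutol and 75% carbonate buffer pH = 8.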

[22] = Drug uptake in Sprague-Dawley rat liver at 0.3 mg/kg, po qd administered via gavage measured 7 hrs post last dose on day 14 by LC-MS/MS analysis; format: ADME, organism-based; conditions: read-out: Drug uptake; procedure, shortened: as §1
[23] = Clearance in rat at 3 mg/kg, iv by LC-MS/MS analysis; format: ADME, organism-based; conditions: in vivo; procedure, shortened: as §3
[24] = Drug uptake in Sprague-Dawley rat plasma at 0.003 mg/kg, po qd administered via gavage measured 1 hr post last dose on day 14 by LC-MS/MS analysis; format: ADME, organism-based
[25] = AUC (0 to 24 hrs) in Sprague-Dawley rat at 0.3 mg/kg, po qd administered via gavage measured on day 1 by LC-MS/MS analysis; format: ADME, organism-based; parameters: dose 0.3 mg/kg, time < 24 hr, route oral; conditions: in vivo

With `O=C(O)c1cc(F)c2nc(N3C4CCC3CC(OCc3c(-c5ccccc5OC(F)(F)F)noc3C3CC3)C4)sc2c1` (configuration not stated) the concentration at 7 h [1] was 45 nM, the AUC/dose (Rattus norvegicus [2]) was 410 nM·h and the concentration at 1 h [3] was 11.9 nM. For the same molecule, the Cmax [4] was 1190 nM, the Activity (Rattus norvegicus [5]) was “Dose-dependent effect” and the concentration at 1 h [6] was 16.4 nM. The Drug metabolism (Mus musculus) was “Metabolite_Notdetected”, the concentration at 7 h [7] was 13.8 nM and the Activity (Rattus norvegicus [8]) was “Active”. For the same molecule, the Activity [9] was “Dose-dependent effect”, the fraction unbound [10] was 0.001 and the concentration at 1 h [11] was 84.5 nM. The Vd [12] was 0.72 L/kg, the AUC [13] was 0.307 µM·h and the concentration at 1 h [14] was 27.4 nM. For the same molecule, the concentration at 7 h [15] was 1.16 nM, the Drug metabolism (Canis familiaris) was “Metabolite_Notdetected” and the Cmax [16] was 13.5 nM. For the same molecule, the AUC/dose (Rattus norvegicus [17]) was 658 nM·h, the AUC/dose (Rattus norvegicus [18]) was 448 nM·h and the concentration at 7 h [19] was 115 nM. For the same molecule, the Activity (Rattus norvegicus [20]) was “Dose-dependent effect”, the clearance [21] was 5.3 mL/min/kg and the concentration at 7 h [22] was 92.8 nM. The clearance [23] was 9 to 9.3 mL/min/kg, the concentration at 1 h [24] was 0.2 nM and the AUC(0-t) at 24 h [25] was 0.117 µM·h.
